Assay results as given in ChEMBL document CHEMBL3856239, “Synthesis and Antiobesity Properties of 6-(4-Chlorophenyl)-3-(4-((3,3-difluoro-1-hydroxycyclobutyl)methoxy)-3-methoxyphenyl)thieno[3,2-d]pyrimidin-4(3H)-one (BMS-814580): A Highly Efficacious Melanin Concentrating Hormone Receptor 1 (MCHR1) Inhibitor” (J Med Chem, 2016).

What was measured:
[1] = Protein binding in Sprague-Dawley rat plasma at 10 mg/kg, po qd for 4 days; assay type: ADME, organism-based; details: read-out: PPB
Cytochrome P450 3A4 = Cytochrome P450 3A4 (Homo sapiens, UniProt P08684); experiment: Inhibition of CYP3A4 (unknown origin); assay type: ADME
Chain of Cytochrome P450 3A4 (P08684 whole entry): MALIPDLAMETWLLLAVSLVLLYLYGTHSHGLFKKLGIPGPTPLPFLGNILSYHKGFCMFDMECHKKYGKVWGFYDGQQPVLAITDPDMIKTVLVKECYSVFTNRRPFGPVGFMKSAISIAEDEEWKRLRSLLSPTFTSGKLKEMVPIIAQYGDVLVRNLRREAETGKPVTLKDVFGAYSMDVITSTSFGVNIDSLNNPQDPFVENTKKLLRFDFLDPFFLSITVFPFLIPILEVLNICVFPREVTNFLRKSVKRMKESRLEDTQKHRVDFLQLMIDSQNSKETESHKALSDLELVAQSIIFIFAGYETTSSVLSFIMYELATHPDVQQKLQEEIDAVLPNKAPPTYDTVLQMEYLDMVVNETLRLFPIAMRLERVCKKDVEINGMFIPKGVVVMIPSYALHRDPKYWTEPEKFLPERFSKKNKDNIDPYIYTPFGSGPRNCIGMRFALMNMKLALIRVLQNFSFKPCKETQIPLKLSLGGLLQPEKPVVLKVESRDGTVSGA

[2] = Binding affinity to cynomolgus monkey MCHR1; parameters: species or system Macaca fascicularis
[3] = Cardiotoxicity in anesthetized rabbit assessed as effect on heart rate; assay type: toxicity, tissue-based, Oryctolagus cuniculus
In short: (§1)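 Anesthetized rabbits given compound to plasma concentrations up to 38 µM; QT and QRS duration, mean arterial blood pressure and heart rate recorded.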

[4] = target: Melanin-concentrating hormone receptor 1 (Homo sapiens, UniProt Q99705); experiment: Antagonist activity at human MCHR1 expressed in HEK293 cells assessed as inhibition of MCH-stimulated calcium flux measured after 15 mins by FLIPR assay; assay type: functional, cell-based
Chain of Melanin-concentrating hormone receptor 1 (Homo sapiens, UniProt Q99705) (Q99705 whole entry): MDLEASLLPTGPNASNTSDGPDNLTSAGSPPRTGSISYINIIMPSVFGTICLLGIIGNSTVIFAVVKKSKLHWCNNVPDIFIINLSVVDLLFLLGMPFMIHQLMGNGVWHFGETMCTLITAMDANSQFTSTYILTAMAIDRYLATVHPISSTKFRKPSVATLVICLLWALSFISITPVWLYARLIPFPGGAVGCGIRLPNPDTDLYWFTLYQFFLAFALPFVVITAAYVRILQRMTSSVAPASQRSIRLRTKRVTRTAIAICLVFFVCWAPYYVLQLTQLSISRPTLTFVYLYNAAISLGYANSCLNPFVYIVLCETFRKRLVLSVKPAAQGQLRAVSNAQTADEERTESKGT

Cytochrome P450 2D6 = Cytochrome P450 2D6 (Homo sapiens, UniProt P10635); experiment: Inhibition of CYP2D6 (unknown origin); assay type: ADME
Chain of Cytochrome P450 2D6 (P10635 whole entry): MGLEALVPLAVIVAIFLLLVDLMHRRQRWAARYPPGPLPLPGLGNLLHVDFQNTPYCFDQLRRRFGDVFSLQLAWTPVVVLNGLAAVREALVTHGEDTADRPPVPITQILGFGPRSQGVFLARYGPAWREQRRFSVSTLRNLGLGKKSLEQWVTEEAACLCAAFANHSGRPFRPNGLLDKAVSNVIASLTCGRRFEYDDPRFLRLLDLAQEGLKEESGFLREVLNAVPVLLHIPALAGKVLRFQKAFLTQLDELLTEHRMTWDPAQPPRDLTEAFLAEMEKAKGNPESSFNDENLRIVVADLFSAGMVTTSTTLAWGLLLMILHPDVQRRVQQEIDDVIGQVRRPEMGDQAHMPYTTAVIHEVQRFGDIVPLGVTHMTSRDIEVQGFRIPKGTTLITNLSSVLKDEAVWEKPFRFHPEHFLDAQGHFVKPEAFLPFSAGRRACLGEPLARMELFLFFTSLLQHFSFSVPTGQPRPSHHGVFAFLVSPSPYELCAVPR

[5] = Solubility of the compound in phosphate buffer at pH 6.4; assay type: physicochemical
In short: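 Solubility of parent compounds and prodrugs measured in 50 mM phosphate buffer, pH 6.4.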

Rattus norvegicus [6] = experiment: Antiobesity activity in pair-fed DIO Sprague-Dawley rat model assessed as reduction in caloric intake at 1 mg/kg, po qd for 28 days relative to vehicle control; assay type: functional; parameters: scale not given: the % may be the effect or the level left
In short: (§2)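 Obese male SD rats on diet-induced obesity, 8/group, dosed orally once daily for 28 days with phosphate prodrug (0.03–3 mg/kg parent) in 14% propylene glycol/1% Tween/85% water; rimonabant 10 mg/kg control; pair-fed groups matched to 1 and 3 mg/kg intake; body weight and food measured daily, % change versus vehicle.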

[7] = AUC in rat at 1 mg/kg, iv; assay type: ADME, organism-based; details: in vivo
In short: (§3)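 Rats, dogs and cynomolgus monkeys, n = 3: parent 1 mg/kg i.v. in PEG400:DMAC:water (70:5:25), or phosphate prodrug 10 mg/kg oral in Methocel:Tween80:water (0.5:0.1:99.4); plasma parent compound, Cmax, Tmax, AUC0-∞, half-life, clearance, Vss and bioavailability derived.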

Homo sapiens [8] = organism: Homo sapiens; experiment: Inhibition of human PDE4 using [3H]cAMP at 10 uM
[9] = Cardiotoxicity in anesthetized rabbit assessed as prolongation of QT intervals up to plasma concentration of 38 uM; assay type: toxicity, Oryctolagus cuniculus; in short: as §1
[10] = Half life in cynomolgus monkey at 1 mg/kg, iv; assay type: ADME, organism-based, Macaca fascicularis; details: in vivo; in short: as §3
Cytochrome P450 1A2 = target: T1, Cytochrome P450 1A2 (Homo sapiens, UniProt P05177); experiment: Inhibition of CYP1A2 (unknown origin); assay type: ADME
T1 sequence (P05177 whole entry): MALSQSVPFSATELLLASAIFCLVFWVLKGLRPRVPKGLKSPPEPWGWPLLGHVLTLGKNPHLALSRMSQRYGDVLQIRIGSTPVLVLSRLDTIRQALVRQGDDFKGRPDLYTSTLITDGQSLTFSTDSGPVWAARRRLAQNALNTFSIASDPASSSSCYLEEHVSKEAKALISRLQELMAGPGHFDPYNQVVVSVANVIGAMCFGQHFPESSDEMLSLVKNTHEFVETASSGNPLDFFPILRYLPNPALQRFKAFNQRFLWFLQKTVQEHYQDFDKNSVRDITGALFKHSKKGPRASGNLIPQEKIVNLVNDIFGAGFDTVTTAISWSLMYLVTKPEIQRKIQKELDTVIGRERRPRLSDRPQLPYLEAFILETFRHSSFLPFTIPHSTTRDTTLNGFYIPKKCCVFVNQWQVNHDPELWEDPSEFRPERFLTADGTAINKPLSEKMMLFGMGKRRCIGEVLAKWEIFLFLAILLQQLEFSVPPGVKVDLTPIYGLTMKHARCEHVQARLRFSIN
In short: (§4)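 CYP1A2, 2C8, 2C9, 2C19, 2D6 and 3A4 tested for inhibition, with 40 µM as the top tested limit.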

Cytochrome P450 2C19 = Cytochrome P450 2C19 (Homo sapiens, UniProt P33261); experiment: Inhibition of CYP2C19 (unknown origin); assay type: ADME; in short: as §4
Chain of Cytochrome P450 2C19 (P33261 whole entry): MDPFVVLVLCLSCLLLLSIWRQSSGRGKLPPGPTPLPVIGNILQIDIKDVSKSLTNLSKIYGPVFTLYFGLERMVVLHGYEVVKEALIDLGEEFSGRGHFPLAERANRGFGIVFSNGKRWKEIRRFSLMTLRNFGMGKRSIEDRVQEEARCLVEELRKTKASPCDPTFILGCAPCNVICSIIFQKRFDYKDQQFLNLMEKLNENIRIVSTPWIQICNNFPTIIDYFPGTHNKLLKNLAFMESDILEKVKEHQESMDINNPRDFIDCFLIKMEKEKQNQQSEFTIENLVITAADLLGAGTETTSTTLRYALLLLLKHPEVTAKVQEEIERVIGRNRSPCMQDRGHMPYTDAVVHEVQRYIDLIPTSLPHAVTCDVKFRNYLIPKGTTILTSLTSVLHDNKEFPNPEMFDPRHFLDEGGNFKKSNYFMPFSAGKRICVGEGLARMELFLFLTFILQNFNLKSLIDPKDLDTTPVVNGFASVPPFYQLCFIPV

[11] = target: Melanin-concentrating hormone receptor 1 (Rattus norvegicus, UniProt P97639); experiment: Binding affinity to rat MCHR1
Chain of Melanin-concentrating hormone receptor 1 (Rattus norvegicus, UniProt P97639) (P97639 whole entry): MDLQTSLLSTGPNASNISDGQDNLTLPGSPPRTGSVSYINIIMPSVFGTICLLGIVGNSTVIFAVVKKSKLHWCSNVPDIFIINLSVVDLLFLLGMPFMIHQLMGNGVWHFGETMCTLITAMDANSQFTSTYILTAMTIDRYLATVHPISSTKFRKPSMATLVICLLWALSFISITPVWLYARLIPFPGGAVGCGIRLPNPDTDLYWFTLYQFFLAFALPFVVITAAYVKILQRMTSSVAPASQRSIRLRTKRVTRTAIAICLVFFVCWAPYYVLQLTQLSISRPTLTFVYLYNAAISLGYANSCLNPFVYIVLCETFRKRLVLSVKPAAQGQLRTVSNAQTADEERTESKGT

[12] = Metabolic stability in rat liver microsomes assessed as compound remaining at 3 uM measured after 10 min; assay type: ADME; details: read-out: Stability
In short: (§5)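 Test compound at 3.0 µM incubated with liver microsomes for 10 minutes; read-out is percent of parent remaining.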

Cytochrome P450 2C9 = Cytochrome P450 2C9 (Homo sapiens, UniProt P11712); experiment: Inhibition of CYP2C9 (unknown origin); assay type: ADME; in short: as §4
Chain of Cytochrome P450 2C9 (P11712 whole entry): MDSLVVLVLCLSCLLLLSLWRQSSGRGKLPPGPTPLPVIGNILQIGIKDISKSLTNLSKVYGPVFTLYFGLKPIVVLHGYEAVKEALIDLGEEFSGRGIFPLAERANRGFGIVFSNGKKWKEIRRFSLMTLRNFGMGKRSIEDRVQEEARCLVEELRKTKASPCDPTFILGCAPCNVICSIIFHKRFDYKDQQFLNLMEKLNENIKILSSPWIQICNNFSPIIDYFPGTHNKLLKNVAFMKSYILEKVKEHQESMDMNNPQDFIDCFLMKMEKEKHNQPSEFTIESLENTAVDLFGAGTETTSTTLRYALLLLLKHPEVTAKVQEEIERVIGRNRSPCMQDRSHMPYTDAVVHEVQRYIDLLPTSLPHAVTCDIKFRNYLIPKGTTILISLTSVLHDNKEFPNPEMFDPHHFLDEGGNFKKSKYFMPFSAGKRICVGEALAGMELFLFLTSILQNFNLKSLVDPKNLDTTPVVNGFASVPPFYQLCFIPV

[13] = AUC in cynomolgus monkey at 1 mg/kg, iv; assay type: ADME, organism-based, Macaca fascicularis; details: in vivo; in short: as §3
[14] = Clearance rat at 1 mg/kg, iv; assay type: ADME, organism-based; details: in vivo; in short: as §3
[15] = Displacement of [Phe13,125I]Tyr19]-MCH from human MCHR1 E4Q/A5T double mutant expressed in HEK293 cells by TopCount scintillation counting method; assay type: cell-based
[16] = Cardiotoxicity in anesthetized rabbit assessed as effect on mean arterial blood pressure; assay type: toxicity, tissue-based, Oryctolagus cuniculus; in short: as §1
[17] = Clearance in cynomolgus monkey at 1 mg/kg, iv; assay type: ADME, organism-based, Macaca fascicularis; details: in vivo; in short: as §3
[18] = Clearance in dog at 1 mg/kg, iv; assay type: ADME, organism-based, Canis lupus familiaris; details: in vivo; in short: as §3
[19] = Cardiotoxicity in anesthetized rabbit assessed as prolongation of QRS intervals up to plasma concentration of 38 uM; assay type: toxicity, Oryctolagus cuniculus; in short: as §1
[20] = Mutagenic activity in Salmonella typhimurium by Ames test; assay type: toxicity; details: salmonella enterica subsp. enterica serovar typhimurium
[21] = Metabolic stability in mouse liver microsomes assessed as compound remaining at 3 uM measured after 10 min; assay type: ADME; details: read-out: Stability; in short: as §5
hERG (KCNH2) = hERG (KCNH2) (Homo sapiens, UniProt Q12809); experiment: Inhibition of human ERG at 10 uM
Chain of hERG (KCNH2) (Q12809 whole entry): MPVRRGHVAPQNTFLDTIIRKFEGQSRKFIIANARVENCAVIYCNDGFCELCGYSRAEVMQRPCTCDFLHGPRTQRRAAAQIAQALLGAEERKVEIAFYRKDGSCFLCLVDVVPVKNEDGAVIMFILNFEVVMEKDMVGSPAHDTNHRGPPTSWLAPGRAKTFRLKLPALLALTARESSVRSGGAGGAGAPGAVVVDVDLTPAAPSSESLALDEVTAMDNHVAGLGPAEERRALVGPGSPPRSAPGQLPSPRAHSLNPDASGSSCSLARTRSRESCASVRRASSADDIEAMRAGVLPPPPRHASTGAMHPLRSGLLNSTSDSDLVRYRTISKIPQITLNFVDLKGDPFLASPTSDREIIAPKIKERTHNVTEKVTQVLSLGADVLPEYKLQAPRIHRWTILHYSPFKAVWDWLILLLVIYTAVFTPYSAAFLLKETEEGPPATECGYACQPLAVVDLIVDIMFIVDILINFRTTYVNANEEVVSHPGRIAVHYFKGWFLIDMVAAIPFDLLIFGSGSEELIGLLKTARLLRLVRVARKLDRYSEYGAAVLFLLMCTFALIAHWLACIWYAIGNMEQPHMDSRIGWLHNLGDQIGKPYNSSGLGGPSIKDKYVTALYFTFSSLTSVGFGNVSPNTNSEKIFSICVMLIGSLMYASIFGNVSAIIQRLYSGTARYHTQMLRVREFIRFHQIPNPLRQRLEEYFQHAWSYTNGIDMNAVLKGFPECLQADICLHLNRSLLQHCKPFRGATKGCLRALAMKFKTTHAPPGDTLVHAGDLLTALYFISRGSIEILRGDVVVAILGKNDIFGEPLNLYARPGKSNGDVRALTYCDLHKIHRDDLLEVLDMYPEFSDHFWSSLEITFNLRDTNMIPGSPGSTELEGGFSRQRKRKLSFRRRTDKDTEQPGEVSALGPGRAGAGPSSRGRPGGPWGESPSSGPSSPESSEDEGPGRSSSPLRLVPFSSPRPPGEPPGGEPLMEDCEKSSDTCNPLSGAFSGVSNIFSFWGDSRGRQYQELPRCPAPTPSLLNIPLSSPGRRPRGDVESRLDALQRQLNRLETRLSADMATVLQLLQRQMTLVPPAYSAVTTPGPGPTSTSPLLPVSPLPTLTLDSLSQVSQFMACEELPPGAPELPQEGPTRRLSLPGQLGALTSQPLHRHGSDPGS
In short: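 In vitro ion-channel inhibition measured at 10 µM against hERG, Na (4 Hz) and L-type Ca channels; read-out is percent inhibition.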

Homo sapiens [22] = organism: Homo sapiens; experiment: Inhibition of sodium channel (unknown origin) at 10 uM and 4 Hz
[23] = Metabolic stability in human liver microsomes assessed as compound remaining at 3 uM measured after 10 min; assay type: ADME; details: read-out: Stability; in short: as §5
Rattus norvegicus [24] = experiment: Antiobesity activity in pair-fed DIO Sprague-Dawley rat model assessed as reduction in body weight at 3 mg/kg, po qd for 28 days relative to vehicle control; assay type: functional; parameters: scale not given: the % may be the effect or the level left; in short: as §2
Rattus norvegicus [25] = experiment: Antiobesity activity in pair-fed DIO Sprague-Dawley rat model assessed as reduction in caloric intake at 3 mg/kg, po qd for 28 days relative to vehicle control; assay type: functional; parameters: scale not given: the % may be the effect or the level left; in short: as §2
[26] = Volume of distribution at steady state in rat at 1 mg/kg, iv; assay type: ADME, organism-based; details: in vivo, read-out: Vdss
In short: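 Full PK in rat, dog and cynomolgus monkey. Oral arm: phosphate prodrug at 10 mg/kg parent-equivalent in Methocel:Tween80:water (0.5:0.1:99.4). Intravenous arm: parent at 1 mg/kg in PEG400:DMAC:water (70:5:25). n = 3 per species; individual Tmax values reported for dog and monkey.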

SMILES: COc1cc(-n2cnc3cc(-c4ccc(Cl)cc4)sc3c2=O)ccc1OCC1(O)CC(F)(F)C1
- fraction unbound at 96 h [1]: < 0.02
- INH (Cytochrome P450 3A4): > 40 µM
- Ki [2]: 4.9 nM
- Activity [3]: Non-Toxic
- Kb [4]: 117 nM
- INH (Cytochrome P450 2D6): > 40 µM
- solubility [5]: < 1 µg/mL
- Activity (Rattus norvegicus [6]): 14.3%
- AUC [7]: 11.5 µM·h
- inhibition (Homo sapiens [8]): 68%
- Activity [9]: Non-Toxic
- half-life [10]: 2220 min
- INH (Cytochrome P450 1A2): > 40 µM
- INH (Cytochrome P450 2C19): > 40 µM
- Ki [11]: 11.5 nM
- remaining at 10 min, 3 µM [12]: 95%
- INH (Cytochrome P450 2C9): > 40 µM
- AUC [13]: 22.1 µM·h
- clearance [14]: 0.9 mL/min/kg
- Ki [15]: 16.9 nM
- Activity [16]: Non-Toxic
- clearance [17]: 1.7 mL/min/kg
- clearance [18]: 6.9 mL/min/kg
- Activity [19]: Non-Toxic
- Activity [20]: Non-Toxic
- remaining at 10 min, 3 µM [21]: 100%
- inhibition at 10 µM (hERG (KCNH2)): 43%
- inhibition (Homo sapiens [22]): 21%
- remaining at 10 min, 3 µM [23]: 90%
- Activity (Rattus norvegicus [24]): 4.1%
- Activity (Rattus norvegicus [25]): 14.7%
- Vd [26]: 4.1 L/kg
